Experimental data from ChEMBL document CHEMBL1138925, “Design and synthesis of orally active pyrrolidin-2-one-based factor Xa inhibitors” (Bioorg Med Chem Lett, 2006).

Experiments:
[1] = Lipophilicity, log D by CHI assay at pH 7.4; format: physicochemical; settings: buffer, read-out: Log D
[2] = Half life in Han Wistar rat at 1 mg/kg, iv and 2.5 mg/kg, po; format: ADME, organism-based; settings: in vivo
Method in brief: (§1)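 Male Han Wistar rats were given an intravenous bolus at a nominal 1 mg/kg, or oral gavage at a nominal 2.5 mg/kg.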

[3] = Plasma clearance in Han Wistar rat at 1 mg/kg, iv and 2.5 mg/kg, po; format: ADME, organism-based; method in brief: as §1
[4] = Volume of distribution in Han Wistar rat at 1 mg/kg, iv and 2.5 mg/kg, po; format: ADME, organism-based; settings: in vivo, read-out: Vss; method in brief: as §1
[5] = Oral bioavailability in Han Wistar rat at 1 mg/kg, iv and 2.5 mg/kg, po; format: ADME, organism-based; settings: in vivo; method in brief: as §1
[6] = Half life in Beagle dog at 1 mg/kg, iv and 1 mg/kg, po; format: ADME, organism-based, Canis lupus familiaris; settings: in vivo
[7] = Plasma clearance in Beagle dog at 1 mg/kg, iv and 1 mg/kg, po; format: ADME, organism-based, Canis lupus familiaris
[8] = Volume of distribution in Beagle dog at 1 mg/kg, iv and 1 mg/kg, po; format: ADME, organism-based, Canis lupus familiaris; settings: in vivo, read-out: Vss
[9] = Oral bioavailability in Beagle dog at 1 mg/kg, iv and 1 mg/kg, po; format: ADME, organism-based, Canis lupus familiaris; settings: in vivo

Compound	chromatographic logD [1]	half-life [2] [min]	clearance [3] [mL/min/kg]	Vd [4] [L/kg]	bioavailability [5] [%]	half-life [6] [min]	clearance [7] [mL/min/kg]	Vd [8] [L/kg]	bioavailability [9] [%]
C[C@@H](C(=O)N1CC2CCC1CC2)N1CC[C@H](NS(=O)(=O)c2ccc3cc(Cl)ccc3c2)C1=O	2.94								
C[C@@H](C(=O)N1CC2CNCC(C2)C1)N1CC[C@H](NS(=O)(=O)c2ccc3cc(Cl)ccc3c2)C1=O	1.47								
C[C@@H](C(=O)N1CCOCC1)N1CC[C@H](NS(=O)(=O)c2ccc3cc(Cl)ccc3c2)C1=O	2.2	54	13	0.6	85	126	2.7	0.44	100

The next lines start with the values.

chromatographic logD [1]	half-life [2] [min]	clearance [3] [mL/min/kg]	Vd [4] [L/kg]	bioavailability [5] [%]	half-life [6] [min]	clearance [7] [mL/min/kg]	Vd [8] [L/kg]	bioavailability [9] [%]	Compound
	30	15	0.4						C[C@@H](C(=O)N1CCOCC1)N1CC[C@H](N(C)S(=O)(=O)c2ccc3cc(Cl)ccc3c2)C1=O
	12	37	0.3						C[C@@H](C(=O)N1CCOCC1)N1CC[C@H](N(CC(=O)O)S(=O)(=O)c2ccc3cc(Cl)ccc3c2)C1=O
	18	24	0.5						C[C@@H](C(=O)N1CCOCC1)N1CC[C@H](N(CC(N)=O)S(=O)(=O)c2ccc3cc(Cl)ccc3c2)C1=O
	30	37	1.1						CCC(=O)CN([C@H]1CCN([C@@H](C)C(=O)N2CCOCC2)C1=O)S(=O)(=O)c1ccc2cc(Cl)ccc2c1
